Data as given in ChEMBL document CHEMBL4689842, “EUbOPEN Chemogenomics Library wave 1” (2021).

Assays:
HEK-293T = test: Multiplex assay against HEK293T; assay type: toxicity, cell-based; conditions: human;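 as to Population Tubulin-Different-Phenotype (%): share of the cells with healthy nuclei that show this phenotype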
How it was run: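 Imaging took place on a CQ1 microscope at 37°C and 5% CO2 once compound had been added to live cells stained at seeding with Hoechst33342, BioTracker Green Microtubule Cytoskeleton Dye, MitoTracker Red and Annexin V Alexa Fluor 680. CellPathfinder machine-learning gating classed cells as Hoechst high-intensity objects or normal cells, classed normal cells as having healthy, pyknosed or fragmented nuclei, and classed pyknosed cells as mitotic or apoptotic. Tubulin, mitochondrial-mass and membrane-permeability phenotypes are per cents of the healthy-nucleus cells.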

Fibroblast = test: Incucyte cell viability with human fibroblast; assay type: toxicity, cell-based; conditions: 10 µM, compound concentration 10 uM; also: filed as whole numbers so only -1 and 0 and 1 occur
[1] = 12 h, 1 µM, compound concentration 1 uM, replicate 1
[2] = 12 h, 1 µM, compound concentration 1 uM, replicate 2
[3] = 12 h, 10 µM, compound concentration 10 uM, replicate 1
[4] = 12 h, 10 µM, compound concentration 10 uM, replicate 2
[5] = 24 h, 1 µM, compound concentration 1 uM, replicate 1
[6] = 24 h, 1 µM, compound concentration 1 uM, replicate 2
[7] = 24 h, 10 µM, compound concentration 10 uM, replicate 1
[8] = 24 h, 10 µM, compound concentration 10 uM, replicate 2
[9] = 48 h, 1 µM, compound concentration 1 uM, replicate 1
[10] = 48 h, 1 µM, compound concentration 1 uM, replicate 2
[11] = 48 h, 10 µM, compound concentration 10 uM, replicate 1
[12] = 48 h, 10 µM, compound concentration 10 uM, replicate 2

## CCCCCNC(=N)N/N=C/c1c[nH]c2ccc(OC)cc12.O=C(O)/C=C\C(=O)O [TEGASEROD MALEATE]
HEK-293T; [1]
  Population Apoptotic (%): 45%
  Population Fragmented Nuclei (%): 20%
  Population Healthy Nuclei (%): 42%
  Population Hoechst High Intensity Objects (%): 16%
  Population Membrane Permeable-Phenotype (%): 4%
  Population Mitochondria Different-Phenotype (%): 88%
  Population Mitotic Cells (%): 54%
  Population Normal (%): 83%
  Population Pyknosed Nuclei (%): 36%
  Population Tubulin-Different-Phenotype (%): 52%
  Total Cell Count: 192
HEK-293T; [2]
  Population Apoptotic (%): 24%
  Population Fragmented Nuclei (%): 4%
  Population Healthy Nuclei (%): 35%
  Population Hoechst High Intensity Objects (%): 1%
  Population Membrane Permeable-Phenotype (%): 9%
  Population Mitochondria Different-Phenotype (%): 50%
  Population Mitotic Cells (%): 75%
  Population Normal (%): 98%
  Population Pyknosed Nuclei (%): 59%
  Population Tubulin-Different-Phenotype (%): 48%
  Total Cell Count: 204
HEK-293T; [3]
  Population Apoptotic (%): 51%
  Population Fragmented Nuclei (%): 27%
  Population Healthy Nuclei (%): 0%
  Population Hoechst High Intensity Objects (%): 27%
  Population Membrane Permeable-Phenotype (%): 0%
  Population Mitochondria Different-Phenotype (%): 0%
  Population Mitotic Cells (%): 48%
  Population Normal (%): 72%
  Population Pyknosed Nuclei (%): 72%
  Population Tubulin-Different-Phenotype (%): 0%
  Total Cell Count: 295
HEK-293T; [4]
  Population Apoptotic (%): 96%
  Population Fragmented Nuclei (%): 15%
  Population Healthy Nuclei (%): 3%
  Population Hoechst High Intensity Objects (%): 29%
  Population Mitotic Cells (%): 3%
  Population Normal (%): 70%
  Population Pyknosed Nuclei (%): 81%
  Population Tubulin-Different-Phenotype (%): 100%
  Total Cell Count: 93
HEK-293T; [5]
  Population Apoptotic (%): 46%
  Population Fragmented Nuclei (%): 15%
  Population Healthy Nuclei (%): 60%
  Population Hoechst High Intensity Objects (%): 13%
  Population Membrane Permeable-Phenotype (%): 1%
  Population Mitochondria Different-Phenotype (%): 83%
  Population Mitotic Cells (%): 53%
  Population Normal (%): 86%
  Population Pyknosed Nuclei (%): 23%
  Population Tubulin-Different-Phenotype (%): 46%
  Total Cell Count: 196
HEK-293T; [6]
  Population Apoptotic (%): 24%
  Population Fragmented Nuclei (%): 4%
  Population Healthy Nuclei (%): 54%
  Population Hoechst High Intensity Objects (%): 3%
  Population Membrane Permeable-Phenotype (%): 7%
  Population Mitochondria Different-Phenotype (%): 46%
  Population Mitotic Cells (%): 75%
  Population Normal (%): 96%
  Population Pyknosed Nuclei (%): 40%
  Population Tubulin-Different-Phenotype (%): 43%
  Total Cell Count: 260
HEK-293T; [7]
  Population Apoptotic (%): 54%
  Population Fragmented Nuclei (%): 31%
  Population Healthy Nuclei (%): 0%
  Population Hoechst High Intensity Objects (%): 35%
  Population Membrane Permeable-Phenotype (%): 100%
  Population Mitochondria Different-Phenotype (%): 100%
  Population Mitotic Cells (%): 45%
  Population Normal (%): 64%
  Population Pyknosed Nuclei (%): 68%
  Population Tubulin-Different-Phenotype (%): 0%
  Total Cell Count: 288
HEK-293T; [8]
  Population Apoptotic (%): 97%
  Population Fragmented Nuclei (%): 25%
  Population Healthy Nuclei (%): 27%
  Population Hoechst High Intensity Objects (%): 13%
  Population Membrane Permeable-Phenotype (%): 23%
  Population Mitochondria Different-Phenotype (%): 9%
  Population Mitotic Cells (%): 2%
  Population Normal (%): 86%
  Population Pyknosed Nuclei (%): 46%
  Population Tubulin-Different-Phenotype (%): 85%
  Total Cell Count: 89
HEK-293T; [9]
  Population Fragmented Nuclei (%): 9%
  Population Healthy Nuclei (%): 77%
  Population Hoechst High Intensity Objects (%): 8%
  Population Membrane Permeable-Phenotype (%): 0%
  Population Mitochondria Different-Phenotype (%): 38%
  Population Normal (%): 91%
  Population Pyknosed Nuclei (%): 12%
  Population Tubulin-Different-Phenotype (%): 30%
  Total Cell Count: 290
HEK-293T; [10]
  Population Apoptotic (%): 33%
  Population Fragmented Nuclei (%): 7%
  Population Healthy Nuclei (%): 78%
  Population Hoechst High Intensity Objects (%): 4%
  Population Membrane Permeable-Phenotype (%): 5%
  Population Mitochondria Different-Phenotype (%): 21%
  Population Mitotic Cells (%): 66%
  Population Normal (%): 95%
  Population Pyknosed Nuclei (%): 14%
  Population Tubulin-Different-Phenotype (%): 42%
  Total Cell Count: 411
HEK-293T; [11]
  Population Apoptotic (%): 58%
  Population Fragmented Nuclei (%): 36%
  Population Healthy Nuclei (%): 0%
  Population Hoechst High Intensity Objects (%): 31%
  Population Membrane Permeable-Phenotype (%): 0%
  Population Mitochondria Different-Phenotype (%): 0%
  Population Mitotic Cells (%): 41%
  Population Normal (%): 68%
  Population Pyknosed Nuclei (%): 63%
  Population Tubulin-Different-Phenotype (%): 0%
  Total Cell Count: 277
HEK-293T; [12]
  Population Apoptotic (%): 100%
  Population Fragmented Nuclei (%): 32%
  Population Healthy Nuclei (%): 47%
  Population Hoechst High Intensity Objects (%): 6%
  Population Membrane Permeable-Phenotype (%): 17%
  Population Mitochondria Different-Phenotype (%): 28%
  Population Mitotic Cells (%): 0%
  Population Normal (%): 93%
  Population Pyknosed Nuclei (%): 20%
  Population Tubulin-Different-Phenotype (%): 65%
  Total Cell Count: 79
Fibroblast; 6 h, replicate number 1, timepoint 6 hours
  Growth Rate: 0
Fibroblast; 12 h, replicate number 1, timepoint 12 hours
  Growth Rate: 0
Fibroblast; 18 h, replicate number 1, timepoint 18 hours
  Growth Rate: 0
Fibroblast; 24 h, replicate number 1, timepoint 24 hours
  Growth Rate: 0
